Test results reported in ChEMBL document CHEMBL1139282, “6-Bicycloaryl substituted (S)- and (R)-5,6-dihydro-2H-pyran-2-ones: asymmetric synthesis, and anti-proliferative properties” (Bioorg Med Chem, 2009).

How the values were obtained:
Assay type in all cases: functional, cell-based
PC-3 [1] = assay: Cytotoxicity against human PC3 cells after 48 hrs by MTT assay; conditions: PC-3, 48 h
Outline: (§1)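 PC-3 kept in DMEM with 5% FBS, MCF-7 in RPMI-1640 with 15% FBS, both used at passages 10-20. Seeded at 1×10^4 cells/well, attached 24 h, then treated 48 h at 0.01-50 µM with final 1% DMSO, in triplicate. Wells PBS-washed, diluted MTT stock (1:10) added for 3.5 h, plates centrifuged before formazan read-out.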

MCF7 [2] = assay: Cytotoxicity against human MCF7 cells after 48 hrs by MTT assay; conditions: MCF7, 48 h; outline: as §1
DU-145 = assay: Cytotoxicity against human DU145 cells after 72 hrs by MTT assay; conditions: DU-145, 72 h
Outline: (§2)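 ATCC-sourced lines grown at 37 °C, 5% CO2 in RPMI-1640 or DMEM with 5-10% FBS plus penicillin/streptomycin. Cells exposed to a range of doses for 72 h at 37 °C. MTT added, medium removed 4 h later, formazan dissolved in DMSO and read at 570-690 nm. IC50 from three independent assays, two wells each, via % viability.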

MCF7 [3] = assay: Cytotoxicity against human MCF7 cells after 72 hrs by MTT assay; conditions: MCF7, 72 h; outline: as §2
LNCaP = assay: Cytotoxicity against human LNCAP cells after 72 hrs by MTT assay; outline: as §2
PC-3 [4] = assay: Cytotoxicity against human PC3 cells after 72 hrs by MTT assay; conditions: PC-3, 72 h; outline: as §2

C=CC[C@@H](OC(=O)C=C)c1cccc(Oc2ccccc2)c1
IC50 (PC-3 [1]): > 50 µM | IC50 (MCF7 [2]): > 50 µM

O=C1C=CC[C@@H](c2ccc3ccccc3c2)O1
IC50 (DU-145): 28 µM | IC50 (MCF7 [3]): 37 µM | IC50 (LNCaP): 15 µM | IC50 (PC-3 [4]): 12 µM

Cc1ccc2ccccc2c1[C@H]1CC=CC(=O)O1
IC50 (PC-3 [1]): 0.13 µM | IC50 (MCF7 [2]): 2.6 µM

O=C1C=CC[C@H](c2ccc3ccccc3c2)O1
IC50 (DU-145): 12 µM | IC50 (MCF7 [3]): 19 µM | IC50 (LNCaP): 11 µM | IC50 (PC-3 [4]): 3 µM

O=C1C=CC[C@H](c2cnc3ccccc3c2)O1
IC50 (PC-3 [1]): 2.5 µM | IC50 (MCF7 [2]): 3.2 µM

O=C1C=CC[C@H](c2cccc3ccccc23)O1
IC50 (PC-3 [1]): 0.8 µM | IC50 (MCF7 [2]): 2.6 µM

O=C1C=CC[C@H](c2ccnc3ccccc23)O1
IC50 (PC-3 [1]): 9.8 µM | IC50 (MCF7 [2]): 32.5 µM

C=CC[C@@H](OC(=O)C=C)c1c(C)ccc2ccccc12
IC50 (PC-3 [1]): 8.8 µM | IC50 (MCF7 [2]): 10.4 µM

C=CC[C@@H](OC(=O)C=C)c1cccc2ccccc12
IC50 (PC-3 [1]): 22.9 µM | IC50 (MCF7 [2]): > 50 µM

O=C1C=CC[C@H](c2cccc(Oc3ccccc3)c2)O1
IC50 (PC-3 [1]): 11 µM | IC50 (MCF7 [2]): > 50 µM

C=CC[C@@H](OC(=O)C=C)c1cnc2ccccc2c1
IC50 (PC-3 [1]): 16.3 µM | IC50 (MCF7 [2]): 28.8 µM

C=CC[C@@H](OC(=O)C=C)c1ccnc2ccccc12
IC50 (PC-3 [1]): 15 µM | IC50 (MCF7 [2]): 13.2 µM

Cc1ccc([C@H]2CC=CC(=O)O2)c2ccccc12
IC50 (PC-3 [1]): 0.05 µM | IC50 (MCF7 [2]): 0.44 µM

C=CC[C@@H](OC(=O)C=C)c1ccc(C)c2ccccc12
IC50 (PC-3 [1]): 45 µM | IC50 (MCF7 [2]): 33.1 µM

O=C1C=CC[C@H](/C=C/c2ccccc2)O1 [GONIOTHALAMIN]
IC50 (DU-145): 19 µM | IC50 (MCF7 [3]): 28 µM | IC50 (LNCaP): 12 µM | IC50 (PC-3 [4]): 4 µM
